In ChEMBL document CHEMBL1156469 (2007) one finds Activity and Ratio data, which are given here for one molecule.

Activity calls are given as the source filed them. The calls are words filed in the database; no cut-off is given here.

In assay [1] the test system is Osteoblast. The assay is described as follows: Reversal of increase in ER.DNA complex in rat primary osteoblast cells at 1 uM by RT-PCR in presence of PP2. It counts as functional, cell-based.
A short description of assay [2]: Reversal of increase in BMP2 expression in mouse MC3T3-E1 cells expressing pBMP2/mERE mutant at 1 uM after 4 hrs by luciferase method. It counts as functional, cell-based.
The nature of assay [3]: Reversal of increase in BMP2 expression in mouse MC3T3-E1 cells expressing pBMP2/mSp1 mutant at 1 uM after 4 hrs by luciferase method. The format is functional, cell-based.
Assay [4] has as its system Osteoblast. The assay can be described thus: Effect on ornithine decarboxylase gene expression in rat primary osteoblast cells assessed as expression ratio of treated to untreated control by microarray analysis. The format is functional. A digest of the protocol:
(§1)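 Resveratrol-treated and vehicle-treated primary osteoblasts were profiled on a mouse osteogenesis-focused cDNA array (GEArray Q series) built to track gene expression during osteogenic differentiation. Each gene's signal in treated cells was expressed as a ratio to untreated control.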

The test system of assay [5] is MC3T3-E1. The assay is described as follows: Reversal of increase in ER.DNA complex in mouse MC3T3-E1 cells transfected with dominant-negative mutant Src expression vector at 1 uM by RT-PCR. It counts as functional, cell-based. The procedure, abridged: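 BMP-2 promoter quantified by real-time PCR (45 cycles, 61 °C anneal), reported as IP-to-input Ct ratio. DN-Src by 3 μg vector, PP2 at 10 μM; ICI182780 and tamoxifen at indicated concentrations.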

Assay [6] concerns the target Forkhead box protein O3 (Homo sapiens) (UniProt O43524). The assay can be described thus: Induction of FOXO3a activity in human MDA-MB-231 cells. The format is cell-based.
The next assay relates to MDA-MB-231. The assay is described as follows: Reversal of inhibition in anchorage-independent colony formation of human MDA-MB-231 cells transfected with FOXO3a-specific small interfering RNA by soft agar colony forming assay. It counts as functional, cell-based.
Assay [7] concerns Osteoblast. The assay can be described thus: Increase in osteopontin levels in rat primary osteoblast cells at 1 uM after 72 hrs by ELISA. The format is functional, cell-based. A digest of the protocol:
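Cells treated with 1 μm for 72 h; osteocalcin or osteopontin in culture medium by sandwich ELISA, HRP-streptavidin/TMB, 450 nm; percent change versus untreated control.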
In general terms: In an ELISA, binding on a coated surface is turned into a signal by an enzyme label.

For the next assay, the system named is MCF7. The assay can be described thus: Antitumor activity against human MCF7 cells xenografted in SCID mouse orthotropic model assessed as inhibition of 17beta estradiol-induced tumor formation at 10 mg/kg for 2 days. The format is functional. The arrangement: scale not given: the % may be the effect or the level left. The procedure, abridged: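 Tumor cells were inoculated orthotopically into the mammary fat pad of 6-week-old female SCID mice. […] Tumor volume was calculated as LW2/2. Tumor formation was scored as mice with tumors per total (20 per group), and tumor weight as mean ± S.D. Groups were compared by one-way ANOVA with LSD post-hoc comparisons.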
A general note: Xenograft models place foreign cells or tissue in a host animal.

The test system of assay [8] is MC3T3-E1. The assay is described as follows: Increase in BMP2 mRNA levels in mouse MC3T3-E1 cells at 1 uM by RT-PCR method. The conditions noted are these: TDE = time-dependent effect. It counts as functional, cell-based. A digest of the protocol: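 Cells treated with 1 μm for 48 h; BMP-2 mRNA measured by quantitative real-time RT-PCR (SYBR Green, 0.5 μm each primer, 4 mm MgCl2, fluorescence read at 82 °C) and normalized.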

Assay [9] has as its system Osteoblast. The assay can be described thus: Effect on FMS-like tyrosine kinase 1 gene expression in rat primary osteoblast cells assessed as expression ratio of treated to untreated control by microarray analysis. It counts as functional.
For assay [10], the system named is Osteoblast. The assay is described as follows: Effect on procollagen 9 alpha 3 gene expression in rat primary osteoblast cells assessed as expression ratio of treated to untreated control by microarray analysis. It counts as functional. The procedure, abridged:
as §1

The test system of assay [11] is Osteoblast. The assay is described as follows: Effect on procollagen 4 alpha 2 gene expression in rat primary osteoblast cells assessed as expression ratio of treated to untreated control by microarray analysis. The format is functional. A digest of the protocol:
as §1

Assay [12] deals with Osteoblast. The assay is described as follows: Effect on procollagen 4 alpha 4 gene expression in rat primary osteoblast cells assessed as expression ratio of treated to untreated control by microarray analysis. It counts as functional. A digest of the protocol:
as §1

Assay [13] has as its system Osteoblast. The assay is described as follows: Effect on runt related transcription factor 2 gene expression in rat primary osteoblast cells assessed as expression ratio of treated to untreated control by microarray analysis. The format is functional. A digest of the protocol:
as §1

The subject of assay [14] is Osteoblast. The assay is described as follows: Effect on secreted acidic cysteine rich glycoprotein gene expression in rat primary osteoblast cells assessed as expression ratio of treated to untreated control by microarray analysis. It counts as functional. The procedure, abridged: as §1
The test system of assay [15] is Osteoblast. The assay is described as follows: Effect on procollagen 18alpha 1 gene expression in rat primary osteoblast cells assessed as expression ratio of treated to untreated control by microarray analysis. It counts as functional. The procedure, abridged: as §1
The test system of assay [16] is Osteoblast. The assay can be described thus: Effect on cathepsin K gene expression in rat primary osteoblast cells assessed as expression ratio of treated to untreated control by microarray analysis. The format is functional.

Forkhead box protein O3 (Homo sapiens), sequence (O43524 whole entry): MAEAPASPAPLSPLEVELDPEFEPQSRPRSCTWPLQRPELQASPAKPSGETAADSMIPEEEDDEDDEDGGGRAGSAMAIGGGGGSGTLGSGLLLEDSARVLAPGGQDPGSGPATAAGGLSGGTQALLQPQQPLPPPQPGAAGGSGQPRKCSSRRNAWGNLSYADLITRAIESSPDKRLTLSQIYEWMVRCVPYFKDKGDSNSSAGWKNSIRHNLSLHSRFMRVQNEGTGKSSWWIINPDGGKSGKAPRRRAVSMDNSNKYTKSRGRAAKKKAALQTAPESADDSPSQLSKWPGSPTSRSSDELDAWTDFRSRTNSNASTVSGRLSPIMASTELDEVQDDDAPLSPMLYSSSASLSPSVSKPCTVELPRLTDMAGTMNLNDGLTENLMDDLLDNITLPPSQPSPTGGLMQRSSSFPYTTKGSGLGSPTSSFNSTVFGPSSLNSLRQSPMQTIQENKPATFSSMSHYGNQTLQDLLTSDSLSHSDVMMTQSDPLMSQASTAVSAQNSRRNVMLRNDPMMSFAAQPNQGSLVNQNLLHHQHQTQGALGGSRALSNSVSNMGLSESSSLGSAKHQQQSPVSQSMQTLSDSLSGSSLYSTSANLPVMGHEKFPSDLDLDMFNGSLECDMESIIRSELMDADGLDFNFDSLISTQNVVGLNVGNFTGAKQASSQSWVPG

Consider `Oc1ccc(/C=C/c2cc(O)cc(O)c2)cc1` [RESVERATROL], for which the outcome (with Osteoblast [1]; in the assay on MC3T3-E1 [5]; in [6]; with MDA-MB-231; in the assay on Osteoblast [7]) was Active. Further, the Activity is 80% in [2], 40% in the assay on MCF7 and “tde” in the assay with MC3T3-E1 [8]. In addition, in assay [3], the result was inactive. Besides, the Ratio in the assay on Osteoblast [4] is 2.79; with Osteoblast [9] it was 0.41; with Osteoblast [10], 6.67; with Osteoblast [11] it was 4.48; in the assay on Osteoblast [12], 4.98; with Osteoblast [13], 3.26. In addition, the Ratio with Osteoblast [14] is on record as 1.6; in the assay with Osteoblast [15], 3.16; in the assay on Osteoblast [16] it was 5.6.
